Source: ChEMBL document CHEMBL4665829, “Synthesis, Structure-Activity Relationship, and Antimalarial Efficacy of 6-Chloro-2-arylvinylquinolines” (J Med Chem, 2020)
Active and inactive are the calls of the source. The rule behind the calls is not given here.

Legend:
[1] = Intrinsic clearance in mouse liver microsomes assessed as parent compound at 1 uM after 60 mins in presence of NADPH by LC-MS analysis; type: ADME, Microsome
How it was run: (§1)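 Mouse liver microsomes (0.5 mg/mL final protein) in 0.1 M phosphate, pH 7.4, with compound at 1 μM, 37 °C with shaking. Aliquots were quenched in cold acetonitrile and centrifuged; LC–MS gave parent peak area at 60 min relative to 0 min.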

[2] = Stability of compound in mouse liver microsomes assessed as parent compound remaining at 1 uM after 60 mins in presence of NADPH by LC-MS analysis; type: ADME, Microsome; details: 1 h; how it was run: as §1
[3] = Selectivity index, ratio of EC50 for cytotoxicity against human HepG2 cells to antiplasmodial activity against chloroquine-resistant Plasmodium falciparum Dd2; type: toxicity, cell-based; details: read-out: Ratio EC50
[4] = Resistant index, ratio of EC50 for antiplasmodial activity against chloroquine-resistant Plasmodium falciparum Dd2 to antiplasmodial activity against chloroquine-sensitive Plasmodium falciparum 3D7; type: functional
HepG2 = test: Cytotoxicity against human HepG2 cells assessed as reduction in cell viability after 48 hrs by MTS assay; type: cell-based; details: HepG2, 48 h
How it was run: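 HepG2 cells were seeded at 2250 per well and grown 24 h at 37 °C, 5% CO₂. Serial dilutions starting at 25 μM were added for a further 48 h. MTS was then added for 3 h at 37 °C and absorbance read at 490 nm. EC₅₀ came from nonlinear dose–response fits.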

[5] = Half life in mouse liver microsomes at 1 uM after 60 mins in presence of NADPH by LC-MS analysis; type: ADME, Microsome; details: 1 h; how it was run: as §1
Plasmodium falciparum [6] = test: Antiplasmodial activity against chloroquine-sensitive Plasmodium falciparum 3D7 infected in human erythrocytes assessed as reduction in microbial growth after 72 hrs by SYBR green I staining based fluorescence assay; type: functional, organism-based; details: 3D7, Erythrocyte
How it was run: (§2)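 SYBR Green I assay: twofold serial dilutions on P. falciparum cultures at 1% parasitemia, 1% hematocrit, 37 °C, 5% CO₂, 72 h, max 0.1% DMSO. DMSO and CQ as growth and inhibition controls. Plates frozen at −80 °C, thawed, lysed in Tris/saponin/EDTA/Triton buffer with 0.01% SYBR Green I, 1 h dark at room temperature. Fluorescence read at 485 ex/530 em. EC50 by nonlinear dose–response fit.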

Plasmodium falciparum [7] = test: Antiplasmodial activity against chloroquine-resistant Plasmodium falciparum Dd2 infected in human erythrocytes assessed as reduction in microbial growth after 72 hrs by SYBR green I staining based fluorescence assay; type: functional, organism-based; details: Dd2, Erythrocyte; how it was run: as §2
Hemozoin [8] = test: Inhibition of beta-hematin formation at 12.5 to 200 uM after 16 hrs by inverted microscopic analysis; details: dose microM 12.5-200, time 16.0 hrs
How it was run: (§3)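 Hemin (2 mM stock in 0.1 M NaOH; 100 μM final), propionate buffer pH 5.2 and sonicated phosphatidylcholine were incubated with a compound concentration series for 16 h at 37 °C with gentle shaking. Crystals were imaged by inverted microscope before quenching with 7.5% SDS in bicarbonate, pH 9.1. Free hemin was measured at 405 nm against a 0–16 μM calibration. Three independent experiments.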

Plasmodium berghei [9] = test: Antiplasmodial activity against Plasmodium berghei ANKA expressing luciferase infected in Swiss Webster mouse at 25 mg/kg, po for 5 days using monophosphate salt form of compound by luminescence based assay; type: functional, organism-based; details: time 5.0 day
How it was run: (§4)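 Female Swiss Webster mice got 10³ RBC infected with luciferase-expressing P. berghei ANKA. From 48 h post-infection, groups of five were gavaged once daily for 5 days in 2% methylcellulose/0.5% Tween 80, against a vehicle control. On day 7, mice received 150 mg/kg D-luciferin in PBS, and bioluminescence was imaged by IVIS as a measure of parasite load.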

Hemozoin [10] = test: Inhibition of beta-hematin formation after 16 hrs by inverted microscopic analysis; details: dose microM 12.5-200, time 16.0 hrs; how it was run: as §3
Plasmodium falciparum [11] = test: Parasiticidal activity against chloroquine-resistant Plasmodium falciparum Dd2 infected in RBC assessed as reduction in parasitemia at 5 times of EC50 incubated for 6 to 48 hrs followed by compound washout and then incubated for 96 hrs by Giemsa staining based microscopic analysis; type: functional, organism-based; details: time hrs 6-48
How it was run: (§5)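 Controls: 0.15% DMSO, DHA 50 nM, atovaquone 6.6 nM. Drug removed by three RPMI washes, then parasitemia followed daily for 96 h by Giemsa thin smears. Three independent biological replicates.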

Plasmodium falciparum [12] = test: Antiplasmodial activity against late trophozoite synchronized chloroquine-resistant Plasmodium falciparum Dd2 reduction in microbial growth at 5 times of EC50 after 12 hrs by YOYO-1 staining-based flow cytometric analysis; type: functional, organism-based
How it was run: (§6)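 Dd2 cultures tightly synchronized by magnetic separation and sorbitol were dosed at 5 × EC50 at 6, 18, 30 or 42 h post-invasion. Controls: DHA 50 nM, atovaquone 6.6 nM, DMSO 0.1%. Sampled every 12 h for Giemsa thin smears and for flow cytometry: glutaraldehyde/paraformaldehyde fixation, Triton permeabilization, RNAse, 500 nM YOYO-1, 500,000 events/sample. Three independent biological replicates.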

Plasmodium falciparum [13] = test: Antiplasmodial activity against synchronous gametocyte late stage of Plasmodium falciparum 3D7 harboring luc7 incubated for 72 hrs by ONE-Glo luciferase assay; type: functional, organism-based; details: 3D7, 72 h
How it was run: (§7)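 Gametocytes of P. falciparum 3D7 luc7 induced by nutrient starvation, cultured in heparin medium to remove asexual stages, Percoll-purified as early (II–III) or late (IV–V) stage. 50,000 gametocytes/well exposed 72 h to a 19-point gradient, 0.038 nM–10 μM. ONE-Glo luciferase read after 5 min. EC50 by nonlinear curve fit; three experiments.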

Plasmodium falciparum [14] = test: Antiplasmodial activity against late trophozoite synchronized chloroquine-resistant Plasmodium falciparum Dd2 reduction in microbial growth at 5 times of EC50 after 12 hrs by Giemsa staining-based microscopic analysis; type: functional, organism-based; how it was run: as §6
Plasmodium falciparum [15] = test: Antiplasmodial activity against synchronous gametocyte early stage of Plasmodium falciparum 3D7 harboring luc7 incubated for 72 hrs by ONE-Glo luciferase assay; type: functional, organism-based; details: 3D7, 72 h; how it was run: as §7
Plasmodium berghei [16] = test: Antiplasmodial activity against Plasmodium berghei ANKA expressing luciferase infected in Swiss Webster mouse at 100 mg/kg, po for 5 days using monophosphate salt form of compound by luminescence based assay; type: functional, organism-based; details: time 5.0 day; how it was run: as §4
[17] = Stability of compound in mouse liver microsomes assessed as parent compound remaining after 60 mins in presence of NADPH by LC-MS analysis; type: ADME, Microsome; details: read-out: Stabilty
[18] = Half life in mouse liver microsomes after 60 mins in presence of NADPH by LC-MS analysis; type: ADME, Microsome
[19] = Drug level in mouse liver microsomes treated with N1,N1-diethyl-N4-(6-methoxy-2-(4-nitrostyryl)quinolin-4-yl)pentane-1,4-diamine measured up to 60 mins by LC-MS analysis; type: ADME, Microsome; details: 1 h
How it was run: (§8)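 Microsomal incubations: mouse liver microsomes at 0.5 mg/mL, 1 μM compound, pH 7.4 phosphate, 37 °C, NADPH-regenerating system. The metabolite mixture was analysed by LC–MS after 15, 30 and 60 min.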

Plasmodium falciparum [20] = test: Antiplasmodial activity against synchronized chloroquine-resistant Plasmodium falciparum Dd2 reduction in microbial growth at 50 nM treated with compound at 42 hrs post infection measured after 12 hrs by YOYO-1 staining-based flow cytometric analysis; type: functional, organism-based; how it was run: as §6
Plasmodium falciparum [21] = test: Antiplasmodial activity against synchronized chloroquine-resistant Plasmodium falciparum Dd2 reduction in microbial growth at 50 nM treated with compound at 42 hrs post infection measured after 12 hrs by Giemsa staining-based microscopic analysis; type: functional, organism-based; how it was run: as §6
Plasmodium falciparum [22] = test: Parasiticidal activity against chloroquine-resistant Plasmodium falciparum Dd2 infected in RBC assessed as reduction in parasitemia at 50 nM incubated for 6 to 48 hrs followed by compound washout and then incubated for 96 hrs by Giemsa staining based microscopic analysis; type: functional, organism-based; details: time hrs 6-48; how it was run: as §5
[23] = Drug level in mouse liver microsomes treated with 6-chloro-2-(4-fluorostyryl)-N-(2-(4-methylpiperazin-1-yl)ethyl)quinolin-4-amine measured up to 60 mins by LC-MS analysis; type: ADME, Microsome; details: 1 h; how it was run: as §8

| Compound | CLH [1] [µL/min/mg] | Stabilty [2] [%] | selectivity ratio [3] | Ratio EC50 [4] | EC50 (HepG2) [nM] | t1/2 [5] [min] | EC50 (Plasmodium falciparum [6]) [nM] | EC50 (Plasmodium falciparum [7]) [nM] | EC50 (Plasmodium falciparum [13]) [nM] | EC50 (Plasmodium falciparum [15]) [nM] | also measured |
| --- | --- | --- | --- | --- | --- | --- | --- | --- | --- | --- | --- |
| Clc1ccc2nc(/C=C/c3ccncc3)cc(NCCCCN3CCOCC3)c2c1 | 96.2 | 5.6 | 561 | 0.5 | 5670 | 14.4 | 20.8 | 9.9 |  |  |  |
| CN(C)CCNc1cc(/C=C/c2ccncc2)nc2ccc(Cl)cc12 | 62.2 | 15.5 | 212 | 0.5 | 6110 | 22.3 | 56.6 | 28.8 |  |  |  |
| Fc1ccc(/C=C/c2cc(NCCCCN3CCOCC3)c3cc(Cl)ccc3n2)cc1 | 62.4 | 15.4 | 1480 | 0.3 | 3550 | 22.2 | 6.9 | 2.4 |  |  |  |
| CCN(CC)CCCC(C)Nc1ccnc2cc(Cl)ccc12 (configuration not stated) [CHLOROQUINE] |  |  |  |  | 10400 |  | 17.8 | 174 |  |  | inhibition (Hemozoin [8]): Active |
| CN1CCN(CCNc2cc(/C=C/c3ccc(F)cc3)nc3ccc(Cl)cc23)CC1 | 23 | 50.2 | 209 | 1 | 3200 | 60.3 | 15.7 | 15.3 | 2500 | 910 | Activity (Plasmodium berghei [9]): inactive; inhibition (Hemozoin [10]): Dose-dependent effect; Activity (Plasmodium falciparum [11]): Active; Activity (Plasmodium falciparum [12]): Active; Activity (Plasmodium falciparum [14]): Active; Activity (Plasmodium berghei [16]): Active |
| CCN(CC)CCCC(C)Nc1cc(/C=C/c2ccc([N+](=O)[O-])cc2)nc2ccc(OC)cc12 (configuration not stated) | 33.4 | 36.7 | 105 | 0.6 | 7020 |  | 119 | 67 |  |  | remaining at 1 h [17]: 47.8%; half-life [18]: 56.2 min |
| CN(C)c1ccc2nc3ccc(N(C)C)cc3[s+]c2c1 [METHYLENE BLUE ANHYDROUS] |  |  |  |  |  |  |  |  | 107 | 74.7 |  |
| CCNCCCC(C)Nc1cc(/C=C/c2ccc([N+](=O)[O-])cc2)nc2ccc(OC)cc12 (configuration not stated) |  |  |  |  |  |  |  |  |  |  | Drug uptake [19]: Active |
| C[C@H]1[C@@H](O)O[C@@H]2O[C@@]3(C)CC[C@H]4[C@H](C)CC[C@@H]1[C@@]24OO3 [ARTENIMOL] |  |  |  |  |  |  |  |  | 37.4 | 17.4 | Activity (Plasmodium falciparum [20]): Active; Activity (Plasmodium falciparum [21]): Active; Activity (Plasmodium falciparum [22]): Active |
| Fc1ccc(/C=C/c2cc(NCCN3CCNCC3)c3cc(Cl)ccc3n2)cc1 |  |  |  |  |  |  |  |  |  |  | Drug uptake [23]: Active |
